Article PMC4130767 (Bioorganic & medicinal chemistry letters, 2014)

Tested on: serine hydrolases in the HeLa cell membrane protein fraction
Test: ABPP-SILAC identification of serine hydrolase targets in cells
Assay type: cell-based
Settings: 20 μM, 4 h, FP-biotin probe
How it was run: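 Intact HeLa cells were cultured with test compound at 20 μM or DMSO control for 4 h. Membrane proteins were then isolated and labelled with FP-biotin probe for ABPP-SILAC. The read-out is the light/heavy ratio per serine hydrolase: 1 means no inhibition and 0 means complete inhibition. Two independent replicates were run.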

| SMILES | selectivity/sensitivity profile against serine hydrolases |
| --- | --- |
| O=C(N1CCCCC1)n1cccn1 [compound 10] | more selective nature |
| N#Cc1cnn(C(=O)N2CCCCC2)c1 [compound 12] | more sensitive nature |
